# Reference: ChEMBL document CHEMBL1124339, “Conformationally restricted analogues of atriopeptin(103-125)amide” (J Med Chem, 1989)
# Positions of bridges follow the written chain, without caps; N, C: chain ends. Non-standard residues stand in square brackets, D forms with d. Residues, ends and D or L forms follow the SMILES beside them. *: point of attachment. hCys = N[C@@H](CCS)C(=O)O; Acm = CC(=O)NC*
# System: not listed separately
# Experiment: Vasorelaxant activity in norepinephrine-contracted rabbit aortic rings, compared to AP(103-126)
# Type: functional, Oryctolagus cuniculus, Aorta
row,SMILES,Relative potency
1,CC[C@H](C)[C@@H]1NC(=O)[C@H](CCCN=C(N)N)NC(=O)[C@H](CC(=O)O)NC(=O)[C@H]([C@@H](C)CC)NC(=O)[C@H](CCCN=C(N)N)NC(=O)[C@H](CSCNC(C)=O)NC(=O)CNC(=O)[C@H](Cc2ccccc2)NC(=O)[C@@H](NC(=O)[C@H](CO)NC(=O)[C@@H](N)CO)CSSC[C@@H](C(=O)N[C@@H](CC(N)=O)C(=O)N[C@@H](CO)C(=O)N[C@@H](Cc2ccccc2)C(=O)N[C@@H](CCCN=C(N)N)C(N)=O)NC(=O)CNC(=O)[C@H](CC(C)C)NC(=O)CNC(=O)[C@H](CSCNC(C)=O)NC(=O)[C@H](CCC(N)=O)NC(=O)[C@H](C)NC(=O)CNC1=O,0.43
2,CC[C@H](C)[C@@H]1NC(=O)[C@H](CCCN=C(N)N)NC(=O)[C@H](CC(=O)O)NC(=O)[C@H]([C@@H](C)CC)NC(=O)[C@H](CCCN=C(N)N)NC(=O)[C@H](CSCNC(C)=O)NC(=O)CNC(=O)[C@H](Cc2ccccc2)NC(=O)[C@@H](NC(=O)[C@H](CO)NC(=O)[C@@H](N)CO)CSSC[C@@H](C(=O)NCC(=O)N[C@@H](CC(C)C)C(=O)NCC(=O)N[C@@H](CSCNC(C)=O)C(=O)N[C@@H](CC(N)=O)C(=O)N[C@@H](CO)C(=O)N[C@@H](Cc2ccccc2)C(=O)N[C@@H](CCCN=C(N)N)C(N)=O)NC(=O)[C@H](CCC(N)=O)NC(=O)[C@H](C)NC(=O)CNC1=O,0.042
3,"CC[C@H](C)[C@@H]1NC(=O)[C@H](CCCN=C(N)N)NC(=O)[C@H](CC(=O)O)NC(=O)[C@H]([C@@H](C)CC)NC(=O)[C@H](CCCN=C(N)N)NC(=O)[C@@H]2CCSSC[C@H](NC(=O)[C@H](CCC(N)=O)NC(=O)[C@H](C)NC(=O)CNC1=O)C(=O)NCC(=O)N[C@@H](CC(C)C)C(=O)NCC(=O)N[C@H](C(=O)N[C@@H](CC(N)=O)C(=O)N[C@@H](CO)C(=O)N[C@@H](Cc1ccccc1)C(=O)N[C@@H](CCCN=C(N)N)C(N)=O)CSSC[C@H](NC(=O)[C@H](CO)NC(=O)[C@@H](N)CO)C(=O)N[C@@H](Cc1ccccc1)C(=O)NCC(=O)N2 (H-SSCFG[hCys]RIDRIGAQCGLGCNSFR-NH2; disulfide 3-19, 6-15)",0.049
4,CC[C@H](C)[C@@H]1NC(=O)[C@H](CCCN=C(N)N)NC(=O)[C@H](CC(=O)O)NC(=O)[C@H]([C@@H](C)CC)NC(=O)[C@H](CCCN=C(N)N)NC(=O)CNC(=O)CNC(=O)[C@H](Cc2ccccc2)NC(=O)[C@@H](NC(=O)[C@H](CO)NC(=O)[C@@H](N)CO)CSSC[C@@H](C(=O)N[C@@H](CC(N)=O)C(=O)N[C@@H](CO)C(=O)N[C@@H](Cc2ccccc2)C(=O)N[C@@H](CCCN=C(N)N)C(N)=O)NC(=O)CNC(=O)[C@H](CC(C)C)NC(=O)CNC(=O)[C@H](CO)NC(=O)[C@H](CCC(N)=O)NC(=O)[C@H](C)NC(=O)CNC1=O,1.7
5,CC[C@H](C)[C@@H]1NC(=O)[C@H](CCCN=C(N)N)NC(=O)[C@H](CC(=O)O)NC(=O)[C@H]([C@@H](C)CC)NC(=O)[C@H](CCCN=C(N)N)NC(=O)[C@@H](NC(=O)CNC(=O)[C@H](Cc2ccccc2)NC(=O)[C@H](CSCNC(C)=O)NC(=O)[C@H](CO)NC(=O)[C@@H](N)CO)CSSC[C@@H](C(=O)N[C@@H](CC(N)=O)C(=O)N[C@@H](CO)C(=O)N[C@@H](Cc2ccccc2)C(=O)N[C@@H](CCCN=C(N)N)C(N)=O)NC(=O)CNC(=O)[C@H](CC(C)C)NC(=O)CNC(=O)[C@H](CSCNC(C)=O)NC(=O)[C@H](CCC(N)=O)NC(=O)[C@H](C)NC(=O)CNC1=O (H-SSC(Acm)FGCRIDRIGAQC(Acm)GLGCNSFR-NH2; disulfide 6-19),0.0022
6,CC[C@H](C)[C@H](NC(=O)[C@H](CC/N=C(/N)NO)NC(=O)[C@H](CC(=O)O)NC(=O)[C@@H](NC(=O)[C@H](CCN=C(N)N)NC(=O)[C@H](CSCNC(C)=O)NC(=O)CNC(=O)[C@H](Cc1ccccc1)NC(=O)[C@H](CSCNC(C)=O)NC(=O)[C@H](CO)NC(=O)[C@@H](N)CO)[C@@H](C)CC)C(=O)NCC(=O)N[C@@H](C)C(=O)N[C@@H](CCC(N)=O)C(=O)C1SSC[C@@H](C(=O)N[C@@H](CC(N)=O)C(=O)CN[C@@H](CO)C(=O)N[C@@H](Cc2ccccc2)C(=O)N[C@@H](CCCN=C(N)N)C(N)=O)NC(=O)CNC(=O)[C@H](CC(C)C)NC(=O)CNC(=O)[C@H]1N (stereo in doubt; 9b),0.013
7,CC[C@H](C)[C@@H]1NC(=O)[C@H](CCCN=C(N)N)NC(=O)[C@H](CC(=O)O)NC(=O)[C@H]([C@@H](C)CC)NC(=O)[C@H](CCCN=C(N)N)NC(=O)[C@H]2CSSC[C@@H](NC(=O)[C@H](CCC(N)=O)NC(=O)[C@H](C)NC(=O)CNC1=O)C(=O)NCC(=O)N[C@@H](CC(C)C)C(=O)NCC(=O)N[C@H](C(=O)N[C@@H](CC(N)=O)C(=O)N[C@@H](CO)C(=O)N[C@@H](Cc1ccccc1)C(=O)N[C@@H](CCCN=C(N)N)C(N)=O)CSSC[C@H](NC(=O)[C@H](CO)NC(=O)[C@@H](N)CO)C(=O)N[C@@H](Cc1ccccc1)C(=O)NCC(=O)N2,0.0073
8,CC[C@H](C)[C@@H]1NC(=O)[C@H](CCCN=C(N)N)NC(=O)[C@H](CC(=O)O)NC(=O)[C@H]([C@@H](C)CC)NC(=O)[C@H](CCCN=C(N)N)NC(=O)[C@@H](CSCNC(C)=O)NC(=O)CNC(=O)[C@H](Cc2ccccc2)NC(=O)[C@@H](NC(=O)[C@H](CO)NC(=O)[C@@H](N)CO)CSSC[C@@H](C(=O)N[C@@H](CC(N)=O)C(=O)N[C@@H](CO)C(=O)N[C@@H](Cc2ccccc2)C(=O)N[C@@H](CCCN=C(N)N)C(N)=O)NC(=O)CNC(=O)[C@H](CC(C)C)NC(=O)CNC(=O)[C@@H](CSCNC(C)=O)NC(=O)[C@H](CCC(N)=O)NC(=O)[C@H](C)NC(=O)CNC1=O,0.044
9,CC[C@H](C)[C@@H]1NC(=O)[C@H](CCCN=C(N)N)NC(=O)[C@H](CC(=O)O)NC(=O)[C@H]([C@@H](C)CC)NC(=O)[C@H](CCCN=C(N)N)NC(=O)CNC(=O)CNC(=O)[C@H](Cc2ccccc2)NC(=O)[C@@H](NC(=O)[C@H](CO)NC(=O)[C@@H](N)CO)CSSC[C@@H](C(=O)N[C@@H](CC(N)=O)C(=O)N[C@@H](CO)C(=O)N[C@@H](Cc2ccccc2)C(=O)N[C@@H](CCCN=C(N)N)C(N)=O)NC(=O)CNC(=O)[C@H](CC(C)C)NC(=O)CNC(=O)[C@H](CSCNC(C)=O)NC(=O)[C@H](CCC(N)=O)NC(=O)[C@H](C)NC(=O)CNC1=O,0.21
10,CC[C@H](C)[C@@H]1NC(=O)[C@H](CCCN=C(N)N)NC(=O)[C@H](CC(=O)O)NC(=O)[C@H]([C@@H](C)CC)NC(=O)[C@H](CCCN=C(N)N)NC(=O)[C@H](CCSCNC(C)=O)NC(=O)CNC(=O)[C@H](Cc2ccccc2)NC(=O)[C@@H](NC(=O)[C@H](CO)NC(=O)[C@@H](N)CO)CSSC[C@@H](C(=O)N[C@@H](CC(N)=O)C(=O)N[C@@H](CO)C(=O)N[C@@H](Cc2ccccc2)C(=O)N[C@@H](CCCN=C(N)N)C(N)=O)NC(=O)CNC(=O)[C@H](CC(C)C)NC(=O)CNC(=O)[C@H](CSCNC(C)=O)NC(=O)[C@H](CCC(N)=O)NC(=O)[C@H](C)NC(=O)CNC1=O,0.24
11,CC[C@H](C)[C@@H]1NC(=O)[C@H](CCCN=C(N)N)NC(=O)[C@H](CC(=O)O)NC(=O)[C@H]([C@@H](C)CC)NC(=O)[C@H](CCCN=C(N)N)NC(=O)[C@H](CSCNC(C)=O)NC(=O)CNC(=O)[C@H](Cc2ccccc2)NC(=O)[C@@H](NC(=O)[C@H](CO)NC(=O)[C@@H](N)CO)CSSC[C@@H](C(=O)N[C@@H](CC(N)=O)C(=O)N[C@@H](CO)C(=O)N[C@@H](Cc2ccccc2)C(=O)N[C@@H](CCCN=C(N)N)C(N)=O)NC(=O)CNC(=O)[C@H](CC(C)C)NC(=O)CNC(=O)[C@H](CO)NC(=O)[C@H](CCC(N)=O)NC(=O)[C@H](C)NC(=O)CNC1=O,1.03
12,CC[C@H](C)[C@@H]1NC(=O)[C@H](CCCN=C(N)N)NC(=O)[C@H](CC(=O)O)NC(=O)[C@H]([C@@H](C)CC)NC(=O)[C@H](CCCN=C(N)N)NC(=O)[C@H](CCSCNC(C)=O)NC(=O)CNC(=O)[C@H](Cc2ccccc2)NC(=O)[C@@H](NC(=O)[C@H](CO)NC(=O)[C@@H](N)CO)CSSC[C@@H](C(=O)N[C@@H](CC(N)=O)C(=O)N[C@@H](CO)C(=O)N[C@@H](Cc2ccccc2)C(=O)N[C@@H](CCCN=C(N)N)C(N)=O)NC(=O)CNC(=O)[C@H](CC(C)C)NC(=O)CNC(=O)[C@H](CCSCNC(C)=O)NC(=O)[C@H](CCC(N)=O)NC(=O)[C@H](C)NC(=O)CNC1=O,0.068
13,CC[C@H](C)[C@H](NC(=O)[C@H](CC/N=C(/N)NO)NC(=O)[C@H](CC(=O)O)NC(=O)[C@@H](NC(=O)[C@H](CCN=C(N)N)NC(=O)[C@H](CSCNC(C)=O)NC(=O)CNC(=O)[C@H](Cc1ccccc1)NC(=O)[C@H](CSCNC(C)=O)NC(=O)[C@H](CO)NC(=O)[C@@H](N)CO)[C@@H](C)CC)C(=O)NCC(=O)N[C@@H](C)C(=O)N[C@@H](CCC(N)=O)C(=O)C1SSC[C@@H](C(=O)N[C@@H](CC(N)=O)C(=O)CN[C@@H](CO)C(=O)N[C@@H](Cc2ccccc2)C(=O)N[C@@H](CCCN=C(N)N)C(N)=O)NC(=O)CNC(=O)[C@H](CC(C)C)NC(=O)CNC(=O)[C@H]1N (stereo in doubt; 9a),0.028

# Species: Oryctolagus cuniculus
# Experiment: Relative binding potency towards vasorelaxant binding site compared to AP(103-126)
# How it was run: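 Varied unlabeled peptide concentrations; started by adding membranes; 30 min at 25 °C. Filtration with ice-cold buffer, then gamma counting. Nonspecific binding measured with 10^-6 M unlabeled reference peptide. Specific binding fitted by nonlinear least squares.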
row,SMILES,Relative potency
1,CC[C@H](C)[C@@H]1NC(=O)[C@H](CCCN=C(N)N)NC(=O)[C@H](CC(=O)O)NC(=O)[C@H]([C@@H](C)CC)NC(=O)[C@H](CCCN=C(N)N)NC(=O)[C@@H](CCSCNC(C)=O)NC(=O)CNC(=O)[C@H](Cc2ccccc2)NC(=O)[C@@H](NC(=O)[C@H](CO)NC(=O)[C@@H](N)CO)CSSC[C@@H](C(=O)N[C@@H](CC(N)=O)C(=O)N[C@@H](CO)C(=O)N[C@@H](Cc2ccccc2)C(=O)N[C@@H](CCCN=C(N)N)C(N)=O)NC(=O)CNC(=O)[C@H](CC(C)C)NC(=O)CNC(=O)[C@@H](CCSCNC(C)=O)NC(=O)[C@H](CCC(N)=O)NC(=O)[C@H](C)NC(=O)CNC1=O,0.84
2,CC[C@H](C)[C@H]1NC(=O)[C@H](CCCN=C(N)N)NC(=O)[C@H](CC(=O)O)NC(=O)[C@@H]([C@@H](C)CC)NC(=O)[C@H](CCCN=C(N)N)NC(=O)CNC(=O)CNC(=O)[C@@H](Cc2ccccc2)NC(=O)[C@H](NC(=O)[C@H](CO)NC(=O)[C@@H](N)CO)CSSC[C@H](C(=O)N[C@@H](CC(N)=O)C(=O)N[C@@H](CO)C(=O)N[C@@H](Cc2ccccc2)C(=O)N[C@@H](CCCN=C(N)N)C(N)=O)NC(=O)CNC(=O)[C@@H](CC(C)C)NC(=O)CNC(=O)[C@@H](CO)NC(=O)[C@H](CCC(N)=O)NC(=O)[C@@H](C)NC(=O)CNC1=O,3.2

# System: Atrial natriuretic peptide receptor 3 (Oryctolagus cuniculus)
# Experiment: Relative binding potency towards non-vasorelaxant binding site compared to AP(103-126)
row,SMILES,Relative potency
1,CC[C@H](C)[C@@H]1NC(=O)[C@H](CCCN=C(N)N)NC(=O)[C@H](CC(=O)O)NC(=O)[C@H]([C@@H](C)CC)NC(=O)[C@H](CCCN=C(N)N)NC(=O)[C@@H](CCSCNC(C)=O)NC(=O)CNC(=O)[C@H](Cc2ccccc2)NC(=O)[C@@H](NC(=O)[C@H](CO)NC(=O)[C@@H](N)CO)CSSC[C@@H](C(=O)N[C@@H](CC(N)=O)C(=O)N[C@@H](CO)C(=O)N[C@@H](Cc2ccccc2)C(=O)N[C@@H](CCCN=C(N)N)C(N)=O)NC(=O)CNC(=O)[C@H](CC(C)C)NC(=O)CNC(=O)[C@@H](CCSCNC(C)=O)NC(=O)[C@H](CCC(N)=O)NC(=O)[C@H](C)NC(=O)CNC1=O,0.84
2,CC[C@H](C)[C@H]1NC(=O)[C@H](CCCN=C(N)N)NC(=O)[C@H](CC(=O)O)NC(=O)[C@@H]([C@@H](C)CC)NC(=O)[C@H](CCCN=C(N)N)NC(=O)CNC(=O)CNC(=O)[C@@H](Cc2ccccc2)NC(=O)[C@H](NC(=O)[C@H](CO)NC(=O)[C@@H](N)CO)CSSC[C@H](C(=O)N[C@@H](CC(N)=O)C(=O)N[C@@H](CO)C(=O)N[C@@H](Cc2ccccc2)C(=O)N[C@@H](CCCN=C(N)N)C(N)=O)NC(=O)CNC(=O)[C@@H](CC(C)C)NC(=O)CNC(=O)[C@@H](CO)NC(=O)[C@H](CCC(N)=O)NC(=O)[C@@H](C)NC(=O)CNC1=O,3.2
